Assays:
Format in all cases: functional
[1] = system: PC-3; test: Inhibition of cell growth was determined in PC-3 cell line of human prostate tumor using MTT assay, on day 6 after treatment; conditions: PC-3, 144 h, read-out: ID50 (the source's name)
How it was run: (§1)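 Cells in Eagle's MEM with 10% fetal calf serum and nonessential amino acids were seeded at 500 cells/well and incubated overnight at 37 °C in humidified 95% air/5% CO2. Drug dilutions were then added, each concentration in quadruplicate, with buffer-only control columns, for 6 days. MTT (25 µL of 5 mg/mL) was added for 4 h at 37 °C.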

[2] = system: LNCaP; test: Inhibition of cell growth was determined in LNCaP cell line of human prostate tumor using MTT assay, on day 6 after treatment; conditions: 144 h, read-out: ID50 (the source's name); how it was run: as §1
[3] = system: DU-145; test: Inhibition of cell growth was determined in DU145 cell line of human prostate tumor using MTT assay, on day 6 after treatment; conditions: DU-145, 144 h, read-out: ID50 (the source's name); how it was run: as §1
[4] = system: DuPro; test: Inhibition of cell growth was determined in DUPRO cell line of human prostate tumor using MTT assay, on day 6 after treatment; conditions: 144 h, read-out: ID50 (the source's name); how it was run: as §1

Structure (SMILES) | IC50 [1] [µM] | IC50 [2] [µM] | IC50 [3] [µM] | IC50 [4] [µM]
CCNC/C=C\CNC/C=C\CNC/C=C\CNC/C=C\CNCC | 0.2 | 0.55 | – | –
CCNC/C=C\CNCCCCNC/C=C\CNCCCCNCC | > 31.2 | 0.54 | 0.34 | > 31.2
CCNC/C=C\CNC/C=C\CNCCCCNC/C=C\CNCC | – | 0.32 | – | > 31.2
CCNC/C=C\CNCCCCNCCCCNC/C=C\CNCC | 0.5 | 0.3 | – | 0.25

Compounds with a lower IC50 [2], results first:

IC50 [1] [µM] | IC50 [2] [µM] | IC50 [3] [µM] | Structure (SMILES) | IC50 [4] [µM]
> 31.2 | 0.24 | – | CCNC/C=C\CNC/C=C\CNC/C=C\CNCCCCNCC | > 31.2
> 31.2 | 0.15 | – | CCNC/C=C\CNC/C=C\CNCCCCNCCCCNCC | –
> 31.2 | 0.15 | – | CCNCCCCNC/C=C\CNC/C=C\CNCCCCNCC | –
– | 0.14 | – | CCNC/C=C\CNCCCCNCCCCNCCCCNCC | –
> 31.2 | 0.09 | 0.08 | CCNCCCCNC/C=C\CNCCCCNCCCCNCC | –
